Measurements from ChEMBL document CHEMBL5058577, “EUbOPEN Chemogenomics Library 2 (Multiplex)” (2022).

Test system: U2OS
Test: Multiplex assay against U2OS
Assay type: toxicity, cell-based
Settings: human
Outline: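 Phenotypes for tubulin, mitochondrial mass and membrane permeability are expressed as per cents of healthy-nucleus cells. Cells were stained live at seeding with Hoechst33342, BioTracker Green Microtubule Cytoskeleton Dye, MitoTracker Red and Annexin V Alexa Fluor 680, then imaged after compound addition on a CQ1 microscope at 37°C and 5% CO2. Machine-learning gating in CellPathfinder separated Hoechst high-intensity objects from normal cells, divided normal cells by nuclear state (healthy, pyknosed, fragmented) and divided pyknosed cells into mitotic or apoptotic.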

[1] = 12 h, 1 µM, compound concentration 1 uM, replicate 1
[2] = 12 h, 1 µM, compound concentration 1 uM, replicate 2
[3] = 12 h, 10 µM, compound concentration 10 uM, replicate 1
[4] = 12 h, 10 µM, compound concentration 10 uM, replicate 2
[5] = 24 h, 1 µM, compound concentration 1 uM, replicate 1
[6] = 24 h, 1 µM, compound concentration 1 uM, replicate 2
[7] = 24 h, 10 µM, compound concentration 10 uM, replicate 1
[8] = 24 h, 10 µM, compound concentration 10 uM, replicate 2
[9] = 48 h, 1 µM, compound concentration 1 uM, replicate 1
[10] = 48 h, 1 µM, compound concentration 1 uM, replicate 2
[11] = 48 h, 10 µM, compound concentration 10 uM, replicate 1
[12] = 48 h, 10 µM, compound concentration 10 uM, replicate 2

For `CCCCCC(O)/C=C/[C@H]1C(=O)CC(O)C1C/C=C\CCCC(=O)O` (stereo partly specified), the “Population Apoptotic (%)” value [1] was 60%, the “Population Fragmented Nuclei (%)” value [1] was 28% and the “Population Healthy Nuclei (%)” value [1] was 59%. For the same molecule, the “Population Hoechst High Intensity Objects (%)” value [1] was 1%, the “Population Membrane Permeable-Phenotype (%)” value [1] was 5% and the “Population Mitochondria Different-Phenotype (%)” value [1] was 4%. The “Population Mitotic Cells (%)” value [1] was 40%, the “Population Normal (%)” value [1] was 98% and the “Population Pyknosed Nuclei (%)” value [1] was 12%. The “Population Tubulin-Different-Phenotype (%)” value [1] was 4%, the “Total Cell Count” value [1] was 203 and the “Population Apoptotic (%)” value [2] was 88%. The “Population Fragmented Nuclei (%)” value [2] was 15%, the “Population Healthy Nuclei (%)” value [2] was 76% and the “Population Hoechst High Intensity Objects (%)” value [2] was 0%. The “Population Membrane Permeable-Phenotype (%)” value [2] was 8%, the “Population Mitochondria Different-Phenotype (%)” value [2] was 6% and the “Population Mitotic Cells (%)” value [2] was 11%. The “Population Normal (%)” value [2] was 99%, the “Population Pyknosed Nuclei (%)” value [2] was 8% and the “Population Tubulin-Different-Phenotype (%)” value [2] was 8%. The “Total Cell Count” value [2] was 113, the “Population Apoptotic (%)” value [3] was 71% and the “Population Fragmented Nuclei (%)” value [3] was 23%. For the same molecule, the “Population Healthy Nuclei (%)” value [3] was 69%, the “Population Hoechst High Intensity Objects (%)” value [3] was 2% and the “Population Membrane Permeable-Phenotype (%)” value [3] was 8%. For the same molecule, the “Population Mitochondria Different-Phenotype (%)” value [3] was 3%, the “Population Mitotic Cells (%)” value [3] was 28% and the “Population Normal (%)” value [3] was 97%. The “Population Pyknosed Nuclei (%)” value [3] was 7%, the “Population Tubulin-Different-Phenotype (%)” value [3] was 5% and the “Total Cell Count” value [3] was 190. The “Population Apoptotic (%)” value [4] was 66%, the “Population Fragmented Nuclei (%)” value [4] was 16% and the “Population Healthy Nuclei (%)” value [4] was 73%. The “Population Membrane Permeable-Phenotype (%)” value [4] was 10%, the “Population Mitochondria Different-Phenotype (%)” value [4] was 2% and the “Population Mitotic Cells (%)” value [4] was 33%. The “Population Pyknosed Nuclei (%)” value [4] was 9%, the “Population Tubulin-Different-Phenotype (%)” value [4] was 4% and the “Total Cell Count” value [4] was 94. For the same molecule, the “Population Apoptotic (%)” value [5] was 86%, the “Population Fragmented Nuclei (%)” value [5] was 27% and the “Population Healthy Nuclei (%)” value [5] was 63%. For the same molecule, the “Population Hoechst High Intensity Objects (%)” value [5] was 2%, the “Population Membrane Permeable-Phenotype (%)” value [5] was 3% and the “Population Mitochondria Different-Phenotype (%)” value [5] was 0%. The “Population Mitotic Cells (%)” value [5] was 13%, the “Population Normal (%)” value [5] was 98% and the “Population Pyknosed Nuclei (%)” value [5] was 8%. The “Population Tubulin-Different-Phenotype (%)” value [5] was 1%, the “Total Cell Count” value [5] was 250 and the “Population Apoptotic (%)” value [6] was 90%. The “Population Fragmented Nuclei (%)” value [6] was 16%, the “Population Healthy Nuclei (%)” value [6] was 74% and the “Population Hoechst High Intensity Objects (%)” value [6] was 0%. The “Population Membrane Permeable-Phenotype (%)” value [6] was 5%, the “Population Mitochondria Different-Phenotype (%)” value [6] was 7% and the “Population Mitotic Cells (%)” value [6] was 9%. For the same molecule, the “Population Normal (%)” value [6] was 99%, the “Population Tubulin-Different-Phenotype (%)” value [6] was 4% and the “Total Cell Count” value [6] was 131. For the same molecule, the “Population Apoptotic (%)” value [7] was 100%, the “Population Fragmented Nuclei (%)” value [7] was 23% and the “Population Healthy Nuclei (%)” value [7] was 66%. For the same molecule, the “Population Hoechst High Intensity Objects (%)” value [7] was 1%, the “Population Membrane Permeable-Phenotype (%)” value [7] was 6% and the “Population Mitochondria Different-Phenotype (%)” value [7] was 4%. For the same molecule, the “Population Mitotic Cells (%)” value [7] was 0%, the “Population Normal (%)” value [7] was 98% and the “Population Pyknosed Nuclei (%)” value [7] was 9%. The “Population Tubulin-Different-Phenotype (%)” value [7] was 4%, the “Total Cell Count” value [7] was 216 and the “Population Apoptotic (%)” value [8] was 90%. For the same molecule, the “Population Fragmented Nuclei (%)” value [8] was 16%, the “Population Healthy Nuclei (%)” value [8] was 74% and the “Population Hoechst High Intensity Objects (%)” value [8] was 2%. For the same molecule, the “Population Membrane Permeable-Phenotype (%)” value [8] was 5%, the “Population Mitochondria Different-Phenotype (%)” value [8] was 1% and the “Population Mitotic Cells (%)” value [8] was 10%. For the same molecule, the “Population Normal (%)” value [8] was 97%, the “Population Pyknosed Nuclei (%)” value [8] was 8% and the “Population Tubulin-Different-Phenotype (%)” value [8] was 2%. The “Total Cell Count” value [8] was 118, the “Population Apoptotic (%)” value [9] was 89% and the “Population Fragmented Nuclei (%)” value [9] was 19%. The “Population Healthy Nuclei (%)” value [9] was 71%, the “Population Hoechst High Intensity Objects (%)” value [9] was 2% and the “Population Membrane Permeable-Phenotype (%)” value [9] was 4%. The “Population Mitochondria Different-Phenotype (%)” value [9] was 3%, the “Population Mitotic Cells (%)” value [9] was 10% and the “Population Normal (%)” value [9] was 97%. The “Population Pyknosed Nuclei (%)” value [9] was 8%, the “Population Tubulin-Different-Phenotype (%)” value [9] was 2% and the “Total Cell Count” value [9] was 334. The “Population Apoptotic (%)” value [10] was 100%, the “Population Fragmented Nuclei (%)” value [10] was 13% and the “Population Healthy Nuclei (%)” value [10] was 79%. For the same molecule, the “Population Membrane Permeable-Phenotype (%)” value [10] was 5%, the “Population Mitochondria Different-Phenotype (%)” value [10] was 4% and the “Population Mitotic Cells (%)” value [10] was 0%. The “Population Pyknosed Nuclei (%)” value [10] was 7%, the “Population Tubulin-Different-Phenotype (%)” value [10] was 3% and the “Total Cell Count” value [10] was 189. The “Population Apoptotic (%)” value [11] was 89%, the “Population Fragmented Nuclei (%)” value [11] was 23% and the “Population Healthy Nuclei (%)” value [11] was 67%. For the same molecule, the “Population Hoechst High Intensity Objects (%)” value [11] was 3%, the “Population Membrane Permeable-Phenotype (%)” value [11] was 6% and the “Population Mitochondria Different-Phenotype (%)” value [11] was 3%. The “Population Mitotic Cells (%)” value [11] was 10%, the “Population Normal (%)” value [11] was 96% and the “Population Pyknosed Nuclei (%)” value [11] was 9%. The “Population Tubulin-Different-Phenotype (%)” value [11] was 4%, the “Total Cell Count” value [11] was 302 and the “Population Apoptotic (%)” value [12] was 100%. For the same molecule, the “Population Fragmented Nuclei (%)” value [12] was 21%, the “Population Healthy Nuclei (%)” value [12] was 70% and the “Population Hoechst High Intensity Objects (%)” value [12] was 2%. The “Population Membrane Permeable-Phenotype (%)” value [12] was 7%, the “Population Mitotic Cells (%)” value [12] was 0% and the “Population Normal (%)” value [12] was 97%. The “Population Pyknosed Nuclei (%)” value [12] was 7%, the “Population Tubulin-Different-Phenotype (%)” value [12] was 3% and the “Total Cell Count” value [12] was 161.
